Assay results as given in ChEMBL document CHEMBL2074053, “Modified jatrophane diterpenes as modulators of multidrug resistance from Euphorbia dendroides L” (Bioorg Med Chem, 2003).

Columns and labels:
Type in all cases: functional, cell-based
Details in all cases: k562/r7, 5 µM
[1] = biological target: T1, ATP-dependent translocase ABCB1 (Homo sapiens, UniProt P08183); experiment: TP_TRANSPORTER: inhibition of Daunomycin efflux (Daunomycin: 10 uM, 13alpha-OH Terracinolide B: 5 uM) in K562/R7 cells
In short: (§1)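 Cells washed twice in ice-cold PBS and held on ice. Intracellular daunomycin read by flow cytometry. Efflux inhibition is the fluorescence shift relative to 2 µM cyclosporin A as positive control. Duplicates, at least three separate experiments.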

[2] = biological target: T1, ATP-dependent translocase ABCB1; experiment: TP_TRANSPORTER: inhibition of Daunomycin efflux (Daunomycin: 10 uM, 13alpha-OH Terracinolide G: 5 uM) in K562/R7 cells; in short: as §1
[3] = biological target: T1, ATP-dependent translocase ABCB1; experiment: TP_TRANSPORTER: inhibition of Daunomycin efflux (Daunomycin: 10 uM, Terracinolide L: 5 uM) in K562/R7 cells; in short: as §1
[4] = biological target: T1, ATP-dependent translocase ABCB1; experiment: TP_TRANSPORTER: inhibition of Daunomycin efflux (Daunomycin: 10 uM, Epiabeodendroidin F: 5 uM) in K562/R7 cells; in short: as §1
[5] = biological target: T1, ATP-dependent translocase ABCB1; experiment: TP_TRANSPORTER: inhibition of Daunomycin efflux (Daunomycin: 10 uM, Terracinolide B: 5 uM) in K562/R7 cells; in short: as §1
[6] = biological target: T1, ATP-dependent translocase ABCB1; experiment: TP_TRANSPORTER: inhibition of Daunomycin efflux (Daunomycin: 10 uM, Terracinolide C: 5 uM) in K562/R7 cells; in short: as §1
[7] = biological target: T1, ATP-dependent translocase ABCB1; experiment: TP_TRANSPORTER: inhibition of Daunomycin efflux (Daunomycin: 10 uM, Terracinolide K: 5 uM) in K562/R7 cells; in short: as §1

T1 sequence (P08183 whole entry): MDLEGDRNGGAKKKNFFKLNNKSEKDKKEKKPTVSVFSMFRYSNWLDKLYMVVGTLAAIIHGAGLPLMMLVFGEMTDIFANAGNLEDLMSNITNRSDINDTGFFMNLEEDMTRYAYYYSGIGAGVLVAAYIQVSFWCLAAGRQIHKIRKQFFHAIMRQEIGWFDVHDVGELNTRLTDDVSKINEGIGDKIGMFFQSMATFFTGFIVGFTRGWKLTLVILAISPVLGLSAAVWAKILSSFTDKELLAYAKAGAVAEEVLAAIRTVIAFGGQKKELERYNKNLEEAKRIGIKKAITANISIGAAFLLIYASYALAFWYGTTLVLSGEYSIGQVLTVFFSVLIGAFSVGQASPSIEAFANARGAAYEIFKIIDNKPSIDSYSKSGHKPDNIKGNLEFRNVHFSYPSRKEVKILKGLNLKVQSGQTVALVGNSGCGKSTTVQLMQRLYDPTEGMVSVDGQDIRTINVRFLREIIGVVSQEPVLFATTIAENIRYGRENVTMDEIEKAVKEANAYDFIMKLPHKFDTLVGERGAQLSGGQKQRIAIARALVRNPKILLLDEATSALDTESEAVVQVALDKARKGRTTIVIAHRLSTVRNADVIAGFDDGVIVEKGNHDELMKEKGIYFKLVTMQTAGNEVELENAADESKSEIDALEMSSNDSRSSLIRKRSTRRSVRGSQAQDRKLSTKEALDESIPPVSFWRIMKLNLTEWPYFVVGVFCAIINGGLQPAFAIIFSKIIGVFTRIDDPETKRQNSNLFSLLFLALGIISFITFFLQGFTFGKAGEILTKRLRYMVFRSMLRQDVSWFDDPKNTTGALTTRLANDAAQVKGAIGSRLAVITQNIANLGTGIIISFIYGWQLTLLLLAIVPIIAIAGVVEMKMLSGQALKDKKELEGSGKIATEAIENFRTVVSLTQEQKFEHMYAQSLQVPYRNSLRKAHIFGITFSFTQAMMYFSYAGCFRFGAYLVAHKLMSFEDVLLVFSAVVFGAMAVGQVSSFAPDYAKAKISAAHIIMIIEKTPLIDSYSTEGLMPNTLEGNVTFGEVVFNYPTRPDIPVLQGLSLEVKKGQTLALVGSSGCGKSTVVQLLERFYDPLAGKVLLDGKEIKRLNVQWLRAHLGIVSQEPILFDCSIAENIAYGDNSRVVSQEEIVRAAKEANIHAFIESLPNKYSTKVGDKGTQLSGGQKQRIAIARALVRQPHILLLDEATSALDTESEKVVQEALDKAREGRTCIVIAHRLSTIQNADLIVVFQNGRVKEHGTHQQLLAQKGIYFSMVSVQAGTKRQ

CC(=O)O[C@H]1[C@@H](OC(C)=O)C(C)(C)/C=C/[C@@](C)(O)C(=O)[C@@]2(OC(C)=O)C[C@@](C)(OC(C)=O)[C@H](OC(C)=O)[C@@H]2[C@H]2OC(=O)CC[C@@]2(OC(C)=O)[C@@H]1OC(=O)C(C)C
Activity [1]: inhibitor [+]

CC(=O)O[C@H]1[C@@H](OC(C)=O)C(C)(C)/C=C/[C@@](C)(O)C(=O)[C@@]2(O)C[C@@](C)(OC(C)=O)[C@H](OC(C)=O)[C@@H]2[C@H]2OC(=O)CC[C@@]2(OC(C)=O)[C@@H]1OC(=O)C(C)C
Activity [2]: inhibitor [+]

CC(=O)O[C@H]1[C@@H](OC(C)=O)C(C)(C)/C=C/[C@H](C)C(=O)[C@@]2(OC(C)=O)C[C@@](C)(O)[C@H](OC(C)=O)[C@@H]2[C@H]2OC(=O)CC[C@@]2(OC(=O)C(C)C)[C@@H]1OC(=O)C(C)C
Activity [3]: is not an inhibitor [-]

C=C1[C@H](OC(=O)c2ccccc2)[C@@H](OC(C)=O)[C@@H](OC(C)=O)C(C)(C)/C=C/[C@H](C)[C@]2(O)C[C@@](C)(O)[C@H](OC(C)=O)[C@@H](C2=O)[C@H]1OC(=O)C(C)C [EPIABEODENDROIDIN F]
Activity [4]: inhibitor [+]

CC(=O)O[C@H]1[C@@H](OC(C)=O)C(C)(C)/C=C/[C@H](C)C(=O)[C@@]2(OC(C)=O)C[C@@](C)(OC(C)=O)[C@H](OC(C)=O)[C@@H]2[C@H]2OC(=O)CC[C@@]2(OC(C)=O)[C@H]1OC(=O)C(C)C [TERRACINOLIDE B]
Activity [5]: inhibitor [+]

CC(=O)O[C@H]1[C@@H](OC(C)=O)C(C)(C)/C=C/[C@H](C)C(=O)[C@@]2(OC(C)=O)C[C@@](C)(OC(C)=O)[C@H](O)[C@@H]2[C@H]2OC(=O)CC[C@@]2(OC(C)=O)[C@@H]1OC(=O)C(C)C [TERRACINOLIDE C]
Activity [6]: inhibitor [+]

CC(=O)O[C@H]1[C@@H](OC(C)=O)C(C)(C)/C=C/[C@H](C)C(=O)[C@@]2(OC(C)=O)C[C@@](C)(O)[C@H](OC(C)=O)[C@@H]2[C@H]2OC(=O)CC[C@@]2(OC(C)=O)[C@@H]1OC(=O)C(C)C [TERRACINOLIDE K]
Activity [7]: inhibitor [+]
